# Source: ChEMBL document CHEMBL1139333, “Search for new pharmacophores for antimalarial activity. Part I: synthesis and antimalarial activity of new 2-methyl-6-ureido-4-quinolinamides” (Bioorg Med Chem, 2009)
# Test system: not listed separately
# Assay: Selectivity index, ratio of CC50 for african green monkey (Cercopithecus aethiops) Vero cells to IC50 for Plasmodium falciparum 3D7
# Type: functional
# Conditions: not given
row,Compound,Selectivity Index
1,Cc1cc(NC(=O)c2ccccc2Cl)c2cc(NC(=O)Nc3cccc(C#N)c3)ccc2n1,2401.9
2,Cc1cc(NC(=O)c2cccc(Cl)c2)c2cc(NC(=O)Nc3cc(Cl)cc(Cl)c3)ccc2n1,187.7
3,Cc1cc(NC(=O)c2cccc(Cl)c2)c2cc(NC(=O)Nc3cccc(Cl)c3C)ccc2n1,184.5
4,Cc1cc(NC(=O)c2cccc(Cl)c2)c2cc(NC(=O)Nc3cccc(C(F)(F)F)c3)ccc2n1,6014.2
5,Cc1cc(NC(=O)c2ccccc2Cl)c2cc(NC(=O)Nc3cc(Cl)cc(Cl)c3)ccc2n1,505
6,Cc1cc(NC(=O)c2ccco2)c2cc(NC(=O)Nc3ccc(C)c(Cl)c3)ccc2n1,524.7
7,Cc1cc(NC(=O)c2cccc(Cl)c2)c2cc(NC(=O)Nc3ccc(F)c(Cl)c3)ccc2n1,125.6
8,Cc1cc(NC(=O)CN2CCCCC2)c2cc(NC(=O)Nc3ccc(Cl)c(Cl)c3)ccc2n1,524.2
9,Cc1cc(NC(=O)c2ccccc2Cl)c2cc(NC(=O)Nc3ccc(C)c(Cl)c3)ccc2n1,205.1
10,Cc1cc(NC(=O)CN2CCN(C)CC2)c2cc(NC(=O)Nc3cccc(C(F)(F)F)c3)ccc2n1,2594.9
11,CC(=O)c1cccc(NC(=O)Nc2ccc3nc(C)cc(NC(=O)CN4CCN(C)CC4)c3c2)c1,524.5
12,Cc1cc(NC(=O)c2ccccc2Cl)c2cc(NC(=O)Nc3cccc(Cl)c3)ccc2n1,32.1
13,Cc1cc(NC(=O)CN2CCCCC2)c2cc(NC(=O)Nc3cccc(C(F)(F)F)c3)ccc2n1,214.3
14,Cc1cc(NC(=O)CN2CCCCC2)c2cc(NC(=O)Nc3ccc(Cl)cc3)ccc2n1,64.9
15,Cc1cc(NC(=O)CN2CCCCC2)c2cc(NC(=O)Nc3cc(Cl)cc(Cl)c3)ccc2n1,396.9
16,Cc1cc(NC(=O)c2ccco2)c2cc(NC(=O)Nc3ccc(Cl)c(C(F)(F)F)c3)ccc2n1,713.3
17,Cc1cc(NC(=O)c2ccco2)c2cc(NC(=O)Nc3ccc(Cl)cc3)ccc2n1,3909.5
18,CC(=O)c1cccc(NC(=O)Nc2ccc3nc(C)cc(NC(=O)CN4CCCCC4)c3c2)c1,214.4
19,Cc1cc(NC(=O)c2ccccc2Cl)c2cc(NC(=O)Nc3ccc(Cl)c(C(F)(F)F)c3)ccc2n1,270.9
20,Cc1cc(NC(=O)c2ccco2)c2cc(NC(=O)Nc3ccc(Br)cc3)ccc2n1,1547
21,Cc1cc(NC(=O)c2ccccc2Cl)c2cc(NC(=O)Nc3ccc(Cl)c(Cl)c3)ccc2n1,16.8

# Test system: Plasmodium falciparum
# Assay: Antimalarial effect as schizonticidal activity against chloroquine-sensitive Plasmodium falciparum 3D7 after 40 hrs
# Conditions: 3D7, 40 h
row,Compound,MIC
1,Cc1cc(NC(=O)c2cccc(Cl)c2)c2cc(NC(=O)Nc3ccc(F)cc3)ccc2n1,10 µg/mL
2,Cc1cc(NC(=O)c2cccc(Cl)c2)c2cc(NC(=O)Nc3cccc(Cl)c3)ccc2n1,50 µg/mL
3,Cc1cc(NC(=O)c2cccc(Cl)c2)c2cc(NC(=O)Nc3ccc(C)c(Cl)c3)ccc2n1,10 µg/mL
4,Cc1cc(NC(=O)c2ccccc2Cl)c2cc(NC(=O)Nc3cccc(F)c3)ccc2n1,2 µg/mL
5,Cc1cc(NC(=O)c2ccccc2Cl)c2cc(NC(=O)Nc3cccc(C#N)c3)ccc2n1,1 µg/mL
6,CCN1CCN(CC(=O)Nc2cc(C)nc3ccc(NC(=O)Nc4ccc(C)c(Cl)c4)cc23)CC1,0.5 µg/mL
7,Cc1cc(NC(=O)CN2CCN(C)CC2)c2cc(NC(=O)Nc3cccc(Cl)c3C)ccc2n1,> 10 µg/mL
8,Cc1cc(NC(=O)c2ccccc2Cl)c2cc(NC(=O)Nc3cccc(Cl)c3C)ccc2n1,10 µg/mL
9,CCN(CC)CCCC(C)Nc1ccnc2cc(Cl)ccc12 (centres undefined) [CHLOROQUINE],0.015 µg/mL
10,Cc1cc(NC(=O)c2ccccc2)c2cc(NC(=O)Nc3cccc(F)c3)ccc2n1,10 µg/mL
11,Cc1cc(NC(=O)c2ccccc2)c2cc(NC(=O)Nc3ccc(Br)cc3)ccc2n1,10 µg/mL
12,CC(=O)c1cccc(NC(=O)Nc2ccc3nc(C)cc(NC(=O)c4cccc(Cl)c4)c3c2)c1,10 µg/mL
13,Cc1cc(NC(=O)c2cccc(Cl)c2)c2cc(NC(=O)Nc3cc(Cl)cc(Cl)c3)ccc2n1,2 µg/mL
14,CC(=O)Nc1cc(C)nc2ccc(NC(=O)Nc3ccc(Cl)cc3)cc12,10 µg/mL
15,Cc1cc(NC(=O)c2cccc(Cl)c2)c2cc(NC(=O)Nc3cccc(Cl)c3C)ccc2n1,1 µg/mL
16,Cc1cc(NC(=O)c2ccco2)c2cc(NC(=O)Nc3cc(Cl)cc(Cl)c3)ccc2n1,2 µg/mL
17,Cc1cc(NC(=O)c2ccco2)c2cc(NC(=O)Nc3ccc(C)c(Cl)c3)ccc2n1,0.5 µg/mL
18,Cc1cc(NC(=O)CN2CCCCC2)c2cc(NC(=O)Nc3ccc(Cl)c(Cl)c3)ccc2n1,0.25 µg/mL
19,Cc1cc(NC(=O)c2ccccc2Cl)c2cc(NC(=O)Nc3ccc(C)c(Cl)c3)ccc2n1,1 µg/mL
20,Cc1cc(NC(=O)CN2CCN(C)CC2)c2cc(NC(=O)Nc3cccc(C(F)(F)F)c3)ccc2n1,0.25 µg/mL
21,CC(=O)c1cccc(NC(=O)Nc2ccc3nc(C)cc(NC(=O)CN4CCN(C)CC4)c3c2)c1,0.5 µg/mL
22,Cc1cc(NC(=O)c2ccccc2Cl)c2cc(NC(=O)Nc3cccc(Cl)c3)ccc2n1,0.5 µg/mL
23,Cc1cc(NC(=O)CN2CCCCC2)c2cc(NC(=O)Nc3cccc(C(F)(F)F)c3)ccc2n1,0.25 µg/mL
24,Cc1cc(NC(=O)CN2CCCCC2)c2cc(NC(=O)Nc3ccc(Cl)cc3)ccc2n1,0.5 µg/mL
25,Cc1cc(NC(=O)CN2CCCCC2)c2cc(NC(=O)Nc3cc(Cl)cc(Cl)c3)ccc2n1,0.5 µg/mL
26,Cc1cc(NC(=O)c2ccco2)c2cc(NC(=O)Nc3ccc(Cl)cc3)ccc2n1,0.5 µg/mL
27,Cc1cc(NC(=O)c2ccco2)c2cc(NC(=O)Nc3ccc(Br)cc3)ccc2n1,1 µg/mL
28,Cc1cc(NC(=O)c2ccccc2Cl)c2cc(NC(=O)Nc3ccc(Cl)c(Cl)c3)ccc2n1,1 µg/mL

# Test system: Plasmodium yoelii
# Assay: Antimalarial activity as parasitaemia after 28 days against chloroquine-resistant Plasmodium yoelii N67 infected Swiss mice (Mus musculus) at 50 mg/kg peroral dose over 7 days
# Type: functional
# Conditions: route oral
row,Compound,Activity
1,Cc1cc(NC(=O)c2ccccc2Cl)c2cc(NC(=O)Nc3cccc(C#N)c3)ccc2n1,12.11%
2,Cc1cc(NC(=O)c2ccco2)c2cc(NC(=O)Nc3ccc(C)c(Cl)c3)ccc2n1,21.1%
3,Cc1cc(NC(=O)c2cccc(Cl)c2)c2cc(NC(=O)Nc3ccc(F)c(Cl)c3)ccc2n1,15.5%
4,Cc1cc(NC(=O)c2ccccc2Cl)c2cc(NC(=O)Nc3ccc(C)c(Cl)c3)ccc2n1,5.08%
5,Cc1cc(NC(=O)CN2CCN(C)CC2)c2cc(NC(=O)Nc3cccc(C(F)(F)F)c3)ccc2n1,21.9%
6,Cc1cc(NC(=O)c2ccccc2Cl)c2cc(NC(=O)Nc3cccc(Cl)c3)ccc2n1,9.77%
7,Cc1cc(NC(=O)c2ccco2)c2cc(NC(=O)Nc3ccc(Cl)cc3)ccc2n1,13.2%

# Test system: Plasmodium falciparum
# Assay: Antimalarial activity against chloroquine-sensitive Plasmodium falciparum 3D7 infected erythrocytes after 72 hrs by MSF assay
# Conditions: 3D7, 72 h
row,Compound,IC50
1,Cc1cc(NC(=O)c2ccccc2Cl)c2cc(NC(=O)Nc3cccc(C#N)c3)ccc2n1,0.0284 µg/mL
2,CCN1CCN(CC(=O)Nc2cc(C)nc3ccc(NC(=O)Nc4ccc(C)c(Cl)c4)cc23)CC1,0.0035 µg/mL
3,Cc1cc(NC(=O)c2cccc(Cl)c2)c2cc(NC(=O)Nc3cc(Cl)cc(Cl)c3)ccc2n1,0.218 µg/mL
4,Cc1cc(NC(=O)c2cccc(Cl)c2)c2cc(NC(=O)Nc3cccc(Cl)c3C)ccc2n1,0.034 µg/mL
5,Cc1cc(NC(=O)c2cccc(Cl)c2)c2cc(NC(=O)Nc3cccc(C(F)(F)F)c3)ccc2n1,0.0099 µg/mL
6,Cc1cc(NC(=O)c2ccccc2Cl)c2cc(NC(=O)Nc3cc(Cl)cc(Cl)c3)ccc2n1,0.0217 µg/mL
7,Cc1cc(NC(=O)c2ccco2)c2cc(NC(=O)Nc3ccc(C)c(Cl)c3)ccc2n1,0.135 µg/mL
8,Cc1cc(NC(=O)c2cccc(Cl)c2)c2cc(NC(=O)Nc3ccc(F)c(Cl)c3)ccc2n1,0.0682 µg/mL
9,Cc1cc(NC(=O)CN2CCCCC2)c2cc(NC(=O)Nc3ccc(Cl)c(Cl)c3)ccc2n1,0.0758 µg/mL
10,Cc1cc(NC(=O)c2ccccc2Cl)c2cc(NC(=O)Nc3ccc(C)c(Cl)c3)ccc2n1,0.0445 µg/mL
11,Cc1cc(NC(=O)CN2CCN(C)CC2)c2cc(NC(=O)Nc3cccc(C(F)(F)F)c3)ccc2n1,0.0008 µg/mL
12,CC(=O)c1cccc(NC(=O)Nc2ccc3nc(C)cc(NC(=O)CN4CCN(C)CC4)c3c2)c1,0.146 µg/mL
13,Cc1cc(NC(=O)c2ccccc2Cl)c2cc(NC(=O)Nc3cccc(Cl)c3)ccc2n1,0.22 µg/mL
14,Cc1cc(NC(=O)CN2CCCCC2)c2cc(NC(=O)Nc3cccc(C(F)(F)F)c3)ccc2n1,0.0335 µg/mL
15,Cc1cc(NC(=O)CN2CCCCC2)c2cc(NC(=O)Nc3ccc(Cl)cc3)ccc2n1,0.023 µg/mL
16,Cc1cc(NC(=O)CN2CCCCC2)c2cc(NC(=O)Nc3cc(Cl)cc(Cl)c3)ccc2n1,0.0288 µg/mL
17,Cc1cc(NC(=O)c2ccco2)c2cc(NC(=O)Nc3ccc(Cl)c(C(F)(F)F)c3)ccc2n1,0.0099 µg/mL
18,Cc1cc(NC(=O)c2ccco2)c2cc(NC(=O)Nc3ccc(Cl)cc3)ccc2n1,0.0139 µg/mL
19,Cc1cc(NC(=O)c2ccccc2Cl)c2cc(NC(=O)Nc3ccc(Cl)c(C(F)(F)F)c3)ccc2n1,0.0356 µg/mL
20,Cc1cc(NC(=O)c2ccco2)c2cc(NC(=O)Nc3ccc(Br)cc3)ccc2n1,0.0571 µg/mL
21,Cc1cc(NC(=O)c2ccccc2Cl)c2cc(NC(=O)Nc3ccc(Cl)c(Cl)c3)ccc2n1,0.194 µg/mL

# Test system: Plasmodium yoelii
# Assay: Antimalarial activity as parasitaemia after 28 days against chloroquine-resistant Plasmodium yoelii N67 infected Swiss mice (Mus musculus) at 50 mg/kg peroral dose over 4 days
# Type: functional
# Conditions: route oral
# Method in brief: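 Swiss mice (25 g, either sex, n=5) infected on day 0 with 1 × 10⁶ P. yoelii N67 chloroquine-resistant parasitized cells. Test compounds were given orally as an aqueous suspension at 50 mg/kg from day 0 to 3; vehicle controls were run alongside. Parasitaemia was counted on tail-vein thin smears on days 4, 7, 14, 21 and 28, or until death.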
row,Compound,Activity
1,Cc1cc(NC(=O)c2ccccc2Cl)c2cc(NC(=O)Nc3cccc(C#N)c3)ccc2n1,6.05%
2,Cc1cc(NC(=O)c2ccco2)c2cc(NC(=O)Nc3ccc(C)c(Cl)c3)ccc2n1,0.61%
3,Cc1cc(NC(=O)c2cccc(Cl)c2)c2cc(NC(=O)Nc3ccc(F)c(Cl)c3)ccc2n1,3.76%
4,Cc1cc(NC(=O)c2ccccc2Cl)c2cc(NC(=O)Nc3ccc(C)c(Cl)c3)ccc2n1,2.15%
5,Cc1cc(NC(=O)CN2CCN(C)CC2)c2cc(NC(=O)Nc3cccc(C(F)(F)F)c3)ccc2n1,2.5%
6,Cc1cc(NC(=O)c2ccccc2Cl)c2cc(NC(=O)Nc3cccc(Cl)c3)ccc2n1,4.23%
7,Cc1cc(NC(=O)c2ccco2)c2cc(NC(=O)Nc3ccc(Cl)cc3)ccc2n1,2.95%
